From ChEMBL document CHEMBL1127816, “Synthesis and antiestrogenic activity of diaryl thioether derivatives” (1994)
Calls of active or inactive are those of the source. No cut-off for these calls is given here.

How the values were obtained:
[1] = target: T1, Estrogen receptor (Homo sapiens) (UniProt Q92731+P03372); assay: Ability to stimulate the basal cell proliferation of ZR-75-1 cells at a dose of 1 uM; assay type: functional, cell-based
In short: (§1)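 ZR-75-1 cells were plated at 10 000 cells/dish in phenol-red-free SD medium (5% dextran-charcoal FBS) and allowed to adhere for 3 days. Compound was added at 1 uM without E2 (controls received 0.1% ethanol). Cells were incubated for 9 days at 37 °C with medium renewed every 2-3 days. Basal proliferation was read as DNA content (ng/dish). Done in triplicate.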

[2] = target: T2, Estrogen receptor (Rattus norvegicus) (UniProt P06211+Q62986); assay: Relative binding affinity (RBA) on estrogen receptor was measured by in vitro using cytosol from the immature rat uterus; N means no binding observed; assay type: protein assay
In short: (§2)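 Competitive displacement of [3H]estradiol from estrogen receptor. Incubation was 3 h at 25 °C. Nonspecific binding was defined with 1000 nM unlabeled estradiol. RBA = 100 × IC50(estradiol)/IC50(compound), with estradiol set at 100%.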

[3] = Antiestrogenic activity against Estradiol (E2) induced cell proliferation; set-up: concentration or dose not given beside the values
[4] = target: T1, Estrogen receptor (Homo sapiens); assay: Ability to inhibit E2-induced proliferation of ZR-75-1 cells at a dose of 1 uM; assay type: functional, cell-based
In short: (§3)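 ZR-75-1 cells (passages 90-96, kept in phenol-red-free RPMI-1640 with 10 nM E2) were plated at 10 000 cells/dish in SD medium (5% dextran-charcoal FBS, insulin) and allowed to adhere for 3 days. They were then treated for 9 days at 37 °C with compound (1 uM, ethanol vehicle 0.1%) plus E2 0.1 nM, with medium changed every 2-3 days. Read-out was DNA content. % inhibition = 100 − [(D−B)/(C−A)]×100. Done in triplicate.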

[5] = tested on: ZR-75-1; assay: (§4) Inhibition of E2-induced proliferation of ZR-75-1 cells at 1 uM; assay type: functional, Homo sapiens; in short: as §3
[6] = tested on: ZR-75-1; assay: as §4; assay type: functional, Homo sapiens; in short: as §3; remark: listed apart in the source
[7] = Compound was tested for percent inhibition of the Estradiol (E2) induced cell proliferation; set-up: concentration or dose not given beside the values
[8] = target: T2, Estrogen receptor (Rattus norvegicus); assay: Relative binding affinity (RBA) on estrogen receptor was measured by in vitro using cytosol from the immature rat uterus; assay type: protein assay; in short: as §2
[9] = tested on: ZR-75-1; assay: Stimulation of basal cell proliferation of ZR-75-1 cells at 1 uM; assay type: functional, Homo sapiens; in short: as §1
[10] = Percent inhibition of Estradiol (E2) induced cell proliferation; set-up: scale not given: the % may be the effect or the level left

Compound | Binding ((ng of DNA) dish-1) [1] | relative binding affinity (RBA) [2] | Activity [3] [%] | DNA content per dish (cell proliferation) ((ng of DNA) dish-1) [4] | Binding [5] | Binding [6] | Activity [7] [%] | RBA [8] [%] | Binding [9] | Activity [10] [%]
CCCCN(C)C(=O)CCSC(Cc1ccc(OCc2ccccc2)cc1)c1ccc(OC)cc1 (stereo not drawn) | 789 | inactive | 64 | 1020 |  |  |  |  |  | 
CCCCN(C)C(=O)CCCCCCCCCCC1Cc2cc(O)ccc2[C@H]2CC[C@]3(C)[C@@H](O)[C@H](Cl)C[C@H]3[C@H]12 (stereo partly drawn) |  |  | 103 |  | 1403 (ng of DNA) dish-1 | 662 (ng of DNA) dish-1 | 94 | 1.2 | 679 (ng of DNA) dish-1 | 
CCCCN(C)C(=O)CCSC(Cc1ccc(O)cc1)c1ccc(OC)cc1 (stereo not drawn) | 684 |  | 66 | 902 |  |  |  | 0.01 |  | 
CCCCN(C)C(=O)CCCCCCCSC(Cc1ccc(OC)cc1)c1ccc(OC)cc1 (stereo not drawn) | 746 | inactive | 36 | 1150 |  |  |  |  |  | 
CCCCN(C)C(=O)CCCCCCCSC(Cc1ccc(O)cc1)c1ccc(OC)cc1 (stereo not drawn) | 698 |  | 66 | 915 |  |  |  | 0.05 |  | 
OCCCCCCCCCCCSC(Cc1ccc(O)cc1)c1ccc(O)cc1 (stereo not drawn) | 1540 |  |  | 2230 |  |  | 42 | 0.02 |  | 
CCCCN(C)C(=O)CCCCCCCSC(Cc1ccc(OCc2ccccc2)cc1)c1ccc(OC)cc1 (stereo not drawn) | 791 | inactive | 56 | 1070 |  |  |  |  |  | 
CCCCN(C)C(=O)CCCCCCCCCCCSC(Cc1ccc(O)cc1)c1ccc(OC)cc1 (stereo not drawn) | 807 | inactive | 55 | 1090 |  |  |  |  |  | 
COc1ccc(C(Cc2ccc(OCc3ccccc3)cc2)SCCCCCCCCCCCO)cc1 (stereo not drawn) | 725 | inactive | 41 | 1100 |  |  |  |  |  | 
CCCCN(C)C(=O)CCCCCCCCCCSC(Cc1ccc(O)cc1)c1ccc(OC)cc1 (stereo not drawn) | 733 | inactive | 8 | 1320 |  |  |  |  |  | 
CCCCN(C)C(=O)CCCCCCCCCCSC(Cc1ccc(O)cc1)c1ccc(O)cc1 (stereo not drawn) | 1150 |  |  | 1390 |  |  | 80 | 0.01 |  | 
CCCCN(C)C(=O)CCCCCSC(Cc1ccc(O)cc1)c1ccc(O)cc1 (stereo not drawn) | 1440 |  |  | 2050 |  |  |  | 0.01 |  | 49
CCCCN(C)C(=O)CCCCCCCCCCSC(Cc1ccc(OCc2ccccc2)cc1)c1ccc(OC)cc1 (stereo not drawn) | 749 |  | 42 | 1120 |  |  |  |  |  | 
CCCCN(C)C(=O)CCSC(Cc1ccc(OC)cc1)c1ccc(OC)cc1 (stereo not drawn) | 741 | inactive | 57 | 1010 |  |  |  |  |  | 
CCCCN(C)C(=O)CCCCCCCCCCCSC(Cc1ccc(OC)cc1)c1ccc(OC)cc1 (stereo not drawn) | 800 | inactive | 13 | 1350 |  |  |  |  |  | 
COc1ccc(C(Cc2ccc(O)cc2)SCCCCCCCCCCCO)cc1 (stereo not drawn) | 839 |  |  | 1280 |  |  | 31 | 0.02 |  | 
CCCCN(C)C(=O)CCSC(Cc1ccc(O)cc1)c1ccc(O)cc1 (stereo not drawn) | 1890 |  |  | 2600 |  |  | 40 | 0.01 |  | 
CCCCN(C)C(=O)CCCCCCCSC(Cc1ccc(O)cc1)c1ccc(O)cc1 (stereo not drawn) | 1410 |  |  | 2070 |  |  | 44 | 0.01 |  | 
